Results from ChEMBL document CHEMBL5705905, “Pharmacological targeting of kinases MST1 and MST2 augments tissue repair and regeneration” (Sci Transl Med, 2016).
Active and inactive are the calls of the source. The calls are words filed in the database; no cut-off is given here.

Assays:
[1] = target: NUAK family SNF1-like kinase 2 (Homo sapiens) (UniProt Q9H093); assay: Inhibition of SNARK (unknown origin) assessed as remaining activity at 1 uM by Kinome scan method relative to control
[2] = target: Homeodomain-interacting protein kinase 4 (Homo sapiens) (UniProt Q8NE63); assay: Inhibition of HIPK4 (unknown origin) assessed as remaining activity at 1 uM by Kinome scan method relative to control
[3] = Acute toxicity in wild-type mouse assessed as bromodeoxyuridine positive cells at 1 mg/kg,ip administrated daily for 2 months and after 2 weeks drug withdrawal by H and E staining based immunohistochemical analysis; type: organism-based; details: in vivo, 1460 h
Outline: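 Wild-type mice dosed 1 mg/kg i.p. daily for 2 months (vehicle 0.1% citric acid aqueous solution with 20% Kolliphor HS 15), or dosed and then withdrawn 2 weeks. Liver sections given H&E and IHC for CK19 and BrdU; positive cells counted, n = 3; means ± SD, Student's t test.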

[4] = target: Calcium-dependent protein kinase 1 (Plasmodium falciparum) (UniProt P62344); assay: Inhibition of Plasmodium falciparum CDPK1 assessed as remaining activity at 1 uM by Kinome scan method relative to control
Chain of Calcium-dependent protein kinase 1 (Plasmodium falciparum) (P62344 2-524 limits assumed): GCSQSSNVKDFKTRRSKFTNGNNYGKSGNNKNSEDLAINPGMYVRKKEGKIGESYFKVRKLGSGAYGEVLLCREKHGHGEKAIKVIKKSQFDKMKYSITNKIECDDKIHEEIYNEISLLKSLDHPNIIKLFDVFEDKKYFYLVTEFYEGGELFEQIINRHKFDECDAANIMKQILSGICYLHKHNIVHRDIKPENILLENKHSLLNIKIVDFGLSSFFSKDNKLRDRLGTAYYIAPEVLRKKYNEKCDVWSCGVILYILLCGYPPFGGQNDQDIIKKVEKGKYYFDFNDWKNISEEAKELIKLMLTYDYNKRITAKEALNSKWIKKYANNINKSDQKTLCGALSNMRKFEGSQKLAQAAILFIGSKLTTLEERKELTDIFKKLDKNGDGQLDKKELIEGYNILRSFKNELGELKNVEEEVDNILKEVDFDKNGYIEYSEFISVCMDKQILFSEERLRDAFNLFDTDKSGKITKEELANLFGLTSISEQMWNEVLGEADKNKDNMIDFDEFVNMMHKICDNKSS

[5] = system: Mast/stem cell growth factor receptor Kit (Homo sapiens), P10721 [L576P]; assay: Inhibition of KIT L576P mutant (unknown origin) assessed as remaining activity at 1 uM by Kinome scan method relative to control
[6] = Acute toxicity in wild-type mouse assessed as cell proliferation in colon at 3 mg/kg,ip administrated daily for 7 days by Ki67 staining; type: organism-based; details: in vivo, 168 h, time 7 day
Outline: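 Wild-type mice received vehicle or 3 mg/kg i.p. daily for 7 days. Ki67 staining of sections from various tissues with quantification of positive cells, n = 6; means ± SD, Student's t test. Daily weights, physical activity and serum chemistry were also monitored.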

[7] = target: Serine/threonine-protein kinase DCLK2 (Homo sapiens) (UniProt Q8N568); assay: Inhibition of DCAMKL2 (unknown origin) assessed as remaining activity at 1 uM by Kinome scan method relative to control
Chain of Serine/threonine-protein kinase DCLK2 (Homo sapiens) (Q8N568 whole entry): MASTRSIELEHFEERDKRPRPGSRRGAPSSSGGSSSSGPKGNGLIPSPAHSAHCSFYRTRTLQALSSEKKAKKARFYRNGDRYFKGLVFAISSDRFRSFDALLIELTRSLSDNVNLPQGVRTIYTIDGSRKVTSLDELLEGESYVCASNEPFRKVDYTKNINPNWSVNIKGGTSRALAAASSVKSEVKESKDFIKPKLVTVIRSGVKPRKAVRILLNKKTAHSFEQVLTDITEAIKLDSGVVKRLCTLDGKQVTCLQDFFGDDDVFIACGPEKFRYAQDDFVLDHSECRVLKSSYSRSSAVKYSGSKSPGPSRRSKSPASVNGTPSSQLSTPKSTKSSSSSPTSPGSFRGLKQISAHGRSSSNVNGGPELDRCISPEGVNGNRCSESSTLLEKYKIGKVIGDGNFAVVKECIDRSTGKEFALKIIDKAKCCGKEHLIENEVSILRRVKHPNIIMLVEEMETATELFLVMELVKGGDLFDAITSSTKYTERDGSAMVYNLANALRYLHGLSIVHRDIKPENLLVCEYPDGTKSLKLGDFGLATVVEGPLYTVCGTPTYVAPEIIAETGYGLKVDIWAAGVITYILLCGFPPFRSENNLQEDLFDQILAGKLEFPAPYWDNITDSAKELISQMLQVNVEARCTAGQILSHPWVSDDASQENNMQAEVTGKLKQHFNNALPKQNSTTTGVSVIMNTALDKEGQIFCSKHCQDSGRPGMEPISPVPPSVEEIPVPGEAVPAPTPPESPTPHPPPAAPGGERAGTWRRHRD

[8] = target: Insulin receptor-related protein (Homo sapiens) (UniProt P14616); assay: Inhibition of INSRR (unknown origin) assessed as remaining activity at 1 uM by Kinome scan method relative to control
[9] = target: T1, Serine/threonine-protein kinase 3 (Homo sapiens, UniProt Q13188); assay: Inhibition of Flag-tagged full-length MST2 (unknown origin) transfected in HEK293T cells assessed as MOB1a phosphorylation level incubated for 3 hrs by immunoblot analysis
T1 sequence (Q13188 whole entry): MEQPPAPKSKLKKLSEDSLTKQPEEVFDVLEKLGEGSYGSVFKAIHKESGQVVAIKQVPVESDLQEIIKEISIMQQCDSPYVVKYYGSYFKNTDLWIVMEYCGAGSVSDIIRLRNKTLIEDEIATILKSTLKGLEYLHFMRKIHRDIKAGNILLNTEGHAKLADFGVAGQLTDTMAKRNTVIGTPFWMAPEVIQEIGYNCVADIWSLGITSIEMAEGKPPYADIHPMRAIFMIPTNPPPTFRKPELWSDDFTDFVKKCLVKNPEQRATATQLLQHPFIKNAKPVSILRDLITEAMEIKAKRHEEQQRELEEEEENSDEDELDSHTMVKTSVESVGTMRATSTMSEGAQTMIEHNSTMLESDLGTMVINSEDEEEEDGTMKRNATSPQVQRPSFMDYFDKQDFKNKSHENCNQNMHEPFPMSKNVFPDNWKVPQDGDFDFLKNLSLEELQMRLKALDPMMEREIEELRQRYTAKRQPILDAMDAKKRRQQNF

[10] = target: 5'-AMP-activated protein kinase catalytic subunit alpha-1 (Homo sapiens) (UniProt Q13131); assay: Inhibition of AMPK-alpha1 (unknown origin) assessed as remaining activity at 1 uM by Kinome scan method relative to control
Chain of 5'-AMP-activated protein kinase catalytic subunit alpha-1 (Homo sapiens) (Q13131 whole entry, looked up): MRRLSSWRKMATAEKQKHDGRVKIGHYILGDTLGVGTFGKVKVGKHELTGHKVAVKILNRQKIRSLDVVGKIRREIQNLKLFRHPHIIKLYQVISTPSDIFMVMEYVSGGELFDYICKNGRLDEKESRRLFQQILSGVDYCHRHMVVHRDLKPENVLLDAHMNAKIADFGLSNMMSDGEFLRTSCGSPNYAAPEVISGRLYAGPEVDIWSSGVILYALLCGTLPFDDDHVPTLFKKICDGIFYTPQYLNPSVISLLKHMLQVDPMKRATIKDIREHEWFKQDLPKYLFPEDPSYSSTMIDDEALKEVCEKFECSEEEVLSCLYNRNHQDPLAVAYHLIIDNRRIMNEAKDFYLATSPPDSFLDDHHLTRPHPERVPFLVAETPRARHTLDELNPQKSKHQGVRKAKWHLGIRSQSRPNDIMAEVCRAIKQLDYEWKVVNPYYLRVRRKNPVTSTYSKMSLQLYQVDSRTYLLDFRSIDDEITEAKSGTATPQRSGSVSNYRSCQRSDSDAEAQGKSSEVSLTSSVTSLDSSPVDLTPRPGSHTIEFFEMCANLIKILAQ
Outline: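 Active-site-dependent competition-binding (KINOMEscan) panel of 468 kinases, test compound at 1 μM (from a 10 mM DMSO stock). Read-out is ctrl% = (test signal − positive control signal)/(negative control signal − positive control signal) × 100. DMSO is the negative control (100%) and a control compound is the positive control (0%). Lower ctrl% means tighter binding.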

[11] = Acute toxicity in wild-type mouse assessed as ratio of liver weight to body weight at 1 mg/kg,ip administrated twice daily for 7 days; type: organism-based; details: in vivo, 168 h, time 7 day
Outline: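 Wild-type mice underwent two-thirds partial hepatectomy with vehicle or 1 mg/kg i.p. twice per day, starting with a dose before surgery. Liver/body weight ratio was followed over postoperative days, n = 5; means ± SD.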

[12] = target: Serine/threonine-protein kinase MRCK beta (Homo sapiens) (UniProt Q9Y5S2); assay: Inhibition of MRCKB (unknown origin) assessed as remaining activity at 1 uM by Kinome scan method relative to control
[13] = target: Mitogen-activated protein kinase 11 (Homo sapiens) (UniProt Q15759); assay: Inhibition of P38beta (unknown origin) assessed as remaining activity at 1 uM by Kinome scan method relative to control
Chain of Mitogen-activated protein kinase 11 (Homo sapiens) (Q15759 whole entry): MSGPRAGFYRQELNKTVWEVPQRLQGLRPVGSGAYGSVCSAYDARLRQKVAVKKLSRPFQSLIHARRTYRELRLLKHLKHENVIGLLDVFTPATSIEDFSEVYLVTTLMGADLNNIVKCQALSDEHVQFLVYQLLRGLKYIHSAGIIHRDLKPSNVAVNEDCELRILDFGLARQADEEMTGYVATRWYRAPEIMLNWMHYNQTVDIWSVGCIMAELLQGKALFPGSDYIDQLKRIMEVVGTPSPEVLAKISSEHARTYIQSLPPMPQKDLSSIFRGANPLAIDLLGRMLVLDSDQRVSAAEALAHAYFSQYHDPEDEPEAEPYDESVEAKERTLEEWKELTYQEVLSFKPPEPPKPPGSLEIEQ

[14] = target: Megakaryocyte-associated tyrosine-protein kinase (Homo sapiens) (UniProt P42679); assay: Inhibition of CTK (unknown origin) assessed as remaining activity at 1 uM by Kinome scan method relative to control
Chain of Megakaryocyte-associated tyrosine-protein kinase (Homo sapiens) (P42679 whole entry): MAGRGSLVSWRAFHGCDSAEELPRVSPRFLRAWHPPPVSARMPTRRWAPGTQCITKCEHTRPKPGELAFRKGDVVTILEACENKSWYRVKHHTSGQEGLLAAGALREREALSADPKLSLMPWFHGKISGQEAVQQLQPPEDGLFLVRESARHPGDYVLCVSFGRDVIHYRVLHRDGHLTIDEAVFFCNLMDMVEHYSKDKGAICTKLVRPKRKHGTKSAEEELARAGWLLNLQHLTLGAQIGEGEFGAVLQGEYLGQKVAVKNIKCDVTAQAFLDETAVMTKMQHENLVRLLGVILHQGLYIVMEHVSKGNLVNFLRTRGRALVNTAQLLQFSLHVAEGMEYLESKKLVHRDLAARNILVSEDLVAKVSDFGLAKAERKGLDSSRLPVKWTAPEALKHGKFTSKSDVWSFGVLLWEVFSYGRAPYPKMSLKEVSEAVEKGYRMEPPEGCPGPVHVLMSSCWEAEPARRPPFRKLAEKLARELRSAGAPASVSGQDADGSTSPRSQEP
Outline: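 Active-site-dependent competition-binding profiling (KINOMEscan) at 1 μM against a 468-kinase panel; compound supplied from a 10 mM DMSO stock. Read-out is ctrl% = (test signal − positive control signal)/(negative control signal − positive control signal) × 100. DMSO is the negative control (100%) and a control compound the positive control (0%). Lower ctrl% means tighter binding.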

[15] = system: Mus musculus; assay: Protection against APAP induced liver injury in mouse assessed as decrease in mortality rate at 1 mg/kg, ip administered at 2.5 hrs in the presence of NAC; type: functional, organism-based
[16] = target: Aurora kinase C (Homo sapiens) (UniProt Q9UQB9); assay: Inhibition of AURKC (unknown origin) assessed as remaining activity at 1 uM by Kinome scan method relative to control
Outline: (§1)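 KINOMEscan active-site-dependent competition-binding panel of 468 kinases, compound at 1 μM from a DMSO stock. Result reported as ctrl% = (test signal − positive control signal)/(negative control signal − positive control signal) × 100. The negative control is DMSO (100%) and the positive control is a control compound (0%). Lower ctrl% means tighter binding.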

[17] = target: Serine/threonine-protein kinase PLK3 (Homo sapiens) (UniProt Q9H4B4); assay: Inhibition of PLK3 (unknown origin) assessed as remaining activity at 1 uM by Kinome scan method relative to control
[18] = target: Mitogen-activated protein kinase 1 (Homo sapiens) (UniProt P28482); assay: Inhibition of ERK2 (unknown origin) assessed as remaining activity at 1 uM by Kinome scan method relative to control
Chain of Mitogen-activated protein kinase 1 (Homo sapiens) (P28482 whole entry): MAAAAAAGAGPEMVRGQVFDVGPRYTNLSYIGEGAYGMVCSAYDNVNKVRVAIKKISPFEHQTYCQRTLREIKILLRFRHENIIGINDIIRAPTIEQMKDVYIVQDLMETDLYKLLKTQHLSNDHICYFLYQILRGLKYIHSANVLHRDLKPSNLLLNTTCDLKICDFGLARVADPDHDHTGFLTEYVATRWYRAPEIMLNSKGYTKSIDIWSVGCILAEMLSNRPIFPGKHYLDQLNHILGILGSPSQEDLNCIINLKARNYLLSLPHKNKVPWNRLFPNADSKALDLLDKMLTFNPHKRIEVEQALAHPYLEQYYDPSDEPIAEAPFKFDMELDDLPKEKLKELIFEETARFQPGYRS

[19] = target: Serine/threonine-protein kinase 32C (Homo sapiens) (UniProt Q86UX6); assay: Inhibition of YANK3 (unknown origin) assessed as remaining activity at 1 uM by Kinome scan method relative to control
[20] = target: Mitotic checkpoint serine/threonine-protein kinase BUB1 (Homo sapiens) (UniProt O43683); assay: Inhibition of BUB1 (unknown origin) assessed as remaining activity at 1 uM by Kinome scan method relative to control; outline: as §1
Chain of Mitotic checkpoint serine/threonine-protein kinase BUB1 (Homo sapiens) (O43683 whole entry, looked up): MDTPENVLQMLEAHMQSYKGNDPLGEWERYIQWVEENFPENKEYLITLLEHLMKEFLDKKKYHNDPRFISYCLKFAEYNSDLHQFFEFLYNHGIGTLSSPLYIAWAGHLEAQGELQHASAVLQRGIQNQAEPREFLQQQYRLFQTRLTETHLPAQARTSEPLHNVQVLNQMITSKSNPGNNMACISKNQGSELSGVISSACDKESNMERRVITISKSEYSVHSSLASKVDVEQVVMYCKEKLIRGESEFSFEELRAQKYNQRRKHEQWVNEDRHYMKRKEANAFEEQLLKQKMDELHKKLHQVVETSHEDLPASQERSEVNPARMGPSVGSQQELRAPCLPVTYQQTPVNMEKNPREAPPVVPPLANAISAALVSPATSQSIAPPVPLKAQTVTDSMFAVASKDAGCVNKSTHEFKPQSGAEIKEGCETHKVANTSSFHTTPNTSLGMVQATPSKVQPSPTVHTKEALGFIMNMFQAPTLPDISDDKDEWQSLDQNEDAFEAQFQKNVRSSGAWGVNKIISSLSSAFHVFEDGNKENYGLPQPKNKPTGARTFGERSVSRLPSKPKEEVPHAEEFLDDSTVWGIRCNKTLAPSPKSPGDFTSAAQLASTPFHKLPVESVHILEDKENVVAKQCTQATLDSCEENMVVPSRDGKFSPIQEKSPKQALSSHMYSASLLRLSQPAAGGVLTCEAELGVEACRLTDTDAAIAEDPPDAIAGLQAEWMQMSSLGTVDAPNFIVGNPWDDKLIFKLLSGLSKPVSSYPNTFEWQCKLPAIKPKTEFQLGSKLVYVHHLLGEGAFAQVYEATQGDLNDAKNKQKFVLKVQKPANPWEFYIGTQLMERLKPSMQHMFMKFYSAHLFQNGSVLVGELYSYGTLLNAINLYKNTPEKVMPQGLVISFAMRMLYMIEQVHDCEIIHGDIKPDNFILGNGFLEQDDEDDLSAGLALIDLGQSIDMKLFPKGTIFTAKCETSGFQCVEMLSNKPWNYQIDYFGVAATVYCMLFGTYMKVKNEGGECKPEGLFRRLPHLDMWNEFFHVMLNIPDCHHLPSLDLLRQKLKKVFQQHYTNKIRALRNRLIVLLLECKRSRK

Chain of NUAK family SNF1-like kinase 2 (Homo sapiens) (Q9H093 whole entry): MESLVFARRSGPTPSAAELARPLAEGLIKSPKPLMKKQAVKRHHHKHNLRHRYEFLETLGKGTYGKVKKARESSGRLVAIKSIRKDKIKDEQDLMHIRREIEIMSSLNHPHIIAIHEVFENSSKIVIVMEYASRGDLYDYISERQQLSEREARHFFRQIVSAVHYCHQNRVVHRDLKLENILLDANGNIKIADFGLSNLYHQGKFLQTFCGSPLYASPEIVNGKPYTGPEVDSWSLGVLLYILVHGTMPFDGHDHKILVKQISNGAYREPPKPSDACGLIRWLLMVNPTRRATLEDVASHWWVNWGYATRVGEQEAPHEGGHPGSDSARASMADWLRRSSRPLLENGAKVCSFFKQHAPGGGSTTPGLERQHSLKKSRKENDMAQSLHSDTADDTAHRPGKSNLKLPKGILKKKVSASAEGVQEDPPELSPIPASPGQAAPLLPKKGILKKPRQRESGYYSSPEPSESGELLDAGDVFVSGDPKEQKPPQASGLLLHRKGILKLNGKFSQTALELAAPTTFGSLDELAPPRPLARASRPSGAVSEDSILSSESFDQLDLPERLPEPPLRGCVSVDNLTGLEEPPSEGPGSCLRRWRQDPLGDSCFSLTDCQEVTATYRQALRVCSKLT

CN1C(=O)c2sccc2N(C)c2nc(Nc3ccc(S(N)(=O)=O)cc3)ncc21
Activity [1]: 12% | Activity [2]: 94% | Activity [3]: Non-Toxic | Activity [4]: 100% | Activity [5]: 75% | Activity [6]: Non-Toxic | Activity [7]: 84% | Activity [8]: 100% | IC50 [9]: 38.1 nM | Activity [10]: 100% | Activity [11]: Toxic | Activity [12]: 100% | Activity [13]: 83% | Activity [14]: 59% | Activity [15]: Active | Activity [16]: 95% | Activity [17]: 99% | Activity [18]: 100% | Activity [19]: 100% | Activity [20]: 95%
